# Assay results taken from ChEMBL document CHEMBL4689842, “EUbOPEN Chemogenomics Library wave 1” (2021).
# Experiments:
# Type in all cases: toxicity, cell-based
# HEK-293T [1] = experiment: Multiplex assay against HEK293T; conditions: human;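 for Population Tubulin-Different-Phenotype (%): share of the cells with healthy nuclei that show this phenotype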
# Outline: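 Live cells were stained at seeding with Hoechst33342, BioTracker Green Microtubule Cytoskeleton Dye, MitoTracker Red and Annexin V Alexa Fluor 680, then imaged on a CQ1 microscope at 37°C and 5% CO2 after compound addition. CellPathfinder machine-learning gating split cells into Hoechst high-intensity objects or normal cells. Normal cells were split into healthy, pyknosed or fragmented nuclei, and pyknosed cells into mitotic or apoptotic. Tubulin, mitochondrial-mass and membrane-permeability phenotypes are per cents of healthy-nucleus cells.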
# HEK-293T [2] = experiment: Incucyte cell viability with HEK293T; conditions: human, 10 µM, compound concentration 10 uM; note: filed as whole numbers so only -1 and 0 and 1 occur
# Fibroblast = experiment: Incucyte cell viability with human fibroblast; conditions: 10 µM, compound concentration 10 uM; note: filed as whole numbers so only -1 and 0 and 1 occur
# [3] = 12 h, 1 µM, compound concentration 1 uM, replicate 1
# [4] = 12 h, 1 µM, compound concentration 1 uM, replicate 2
# [5] = 12 h, 10 µM, compound concentration 10 uM, replicate 1
# [6] = 12 h, 10 µM, compound concentration 10 uM, replicate 2
# [7] = 24 h, 1 µM, compound concentration 1 uM, replicate 1
# [8] = 24 h, 1 µM, compound concentration 1 uM, replicate 2
# [9] = 24 h, 10 µM, compound concentration 10 uM, replicate 1
# [10] = 24 h, 10 µM, compound concentration 10 uM, replicate 2
# [11] = 48 h, 1 µM, compound concentration 1 uM, replicate 1
# [12] = 48 h, 1 µM, compound concentration 1 uM, replicate 2
# [13] = 48 h, 10 µM, compound concentration 10 uM, replicate 1
# [14] = 48 h, 10 µM, compound concentration 10 uM, replicate 2
# [15] = 0 h, replicate number 1, timepoint 0 hours
# [16] = 18 h, replicate number 1, timepoint 18 hours
# [17] = 24 h, replicate number 1, timepoint 24 hours
structure (smiles),measurement,setting,value
CN1C(=O)[C@@H](NC(=O)c2cc3ccccc3[nH]2)N=C(c2ccccc2)c2ccccc21 [DEVAZEPIDE],Population Apoptotic (%),HEK-293T [1]; [3],49%
same,Population Fragmented Nuclei (%),HEK-293T [1]; [3],9%
same,Population Healthy Nuclei (%),HEK-293T [1]; [3],38%
same,Population Hoechst High Intensity Objects (%),HEK-293T [1]; [3],11%
same,Population Membrane Permeable-Phenotype (%),HEK-293T [1]; [3],8%
same,Population Mitochondria Different-Phenotype (%),HEK-293T [1]; [3],73%
same,Population Mitotic Cells (%),HEK-293T [1]; [3],50%
same,Population Normal (%),HEK-293T [1]; [3],88%
same,Population Pyknosed Nuclei (%),HEK-293T [1]; [3],52%
same,Population Tubulin-Different-Phenotype (%),HEK-293T [1]; [3],50%
same,Total Cell Count,HEK-293T [1]; [3],314
same,Population Apoptotic (%),HEK-293T [1]; [4],12%
same,Population Fragmented Nuclei (%),HEK-293T [1]; [4],6%
same,Population Healthy Nuclei (%),HEK-293T [1]; [4],36%
same,Population Hoechst High Intensity Objects (%),HEK-293T [1]; [4],3%
same,Population Membrane Permeable-Phenotype (%),HEK-293T [1]; [4],9%
same,Population Mitochondria Different-Phenotype (%),HEK-293T [1]; [4],34%
same,Population Mitotic Cells (%),HEK-293T [1]; [4],87%
same,Population Normal (%),HEK-293T [1]; [4],96%
same,Population Pyknosed Nuclei (%),HEK-293T [1]; [4],56%
same,Population Tubulin-Different-Phenotype (%),HEK-293T [1]; [4],28%
same,Total Cell Count,HEK-293T [1]; [4],205
same,Population Apoptotic (%),HEK-293T [1]; [5],58%
same,Population Fragmented Nuclei (%),HEK-293T [1]; [5],11%
same,Population Healthy Nuclei (%),HEK-293T [1]; [5],24%
same,Population Hoechst High Intensity Objects (%),HEK-293T [1]; [5],15%
same,Population Membrane Permeable-Phenotype (%),HEK-293T [1]; [5],5%
same,Population Mitochondria Different-Phenotype (%),HEK-293T [1]; [5],88%
same,Population Mitotic Cells (%),HEK-293T [1]; [5],41%
same,Population Normal (%),HEK-293T [1]; [5],84%
same,Population Pyknosed Nuclei (%),HEK-293T [1]; [5],63%
same,Population Tubulin-Different-Phenotype (%),HEK-293T [1]; [5],76%
same,Total Cell Count,HEK-293T [1]; [5],287
same,Population Apoptotic (%),HEK-293T [1]; [6],25%
same,Population Fragmented Nuclei (%),HEK-293T [1]; [6],4%
same,Population Healthy Nuclei (%),HEK-293T [1]; [6],34%
same,Population Hoechst High Intensity Objects (%),HEK-293T [1]; [6],3%
same,Population Membrane Permeable-Phenotype (%),HEK-293T [1]; [6],15%
same,Population Mitochondria Different-Phenotype (%),HEK-293T [1]; [6],48%
same,Population Mitotic Cells (%),HEK-293T [1]; [6],74%
same,Population Normal (%),HEK-293T [1]; [6],96%
same,Population Pyknosed Nuclei (%),HEK-293T [1]; [6],60%
same,Population Tubulin-Different-Phenotype (%),HEK-293T [1]; [6],66%
same,Total Cell Count,HEK-293T [1]; [6],228
same,Population Apoptotic (%),HEK-293T [1]; [7],48%
same,Population Fragmented Nuclei (%),HEK-293T [1]; [7],11%
same,Population Healthy Nuclei (%),HEK-293T [1]; [7],36%
same,Population Hoechst High Intensity Objects (%),HEK-293T [1]; [7],13%
same,Population Membrane Permeable-Phenotype (%),HEK-293T [1]; [7],3%
same,Population Mitochondria Different-Phenotype (%),HEK-293T [1]; [7],67%
same,Population Mitotic Cells (%),HEK-293T [1]; [7],51%
same,Population Normal (%),HEK-293T [1]; [7],86%
same,Population Pyknosed Nuclei (%),HEK-293T [1]; [7],51%
same,Population Tubulin-Different-Phenotype (%),HEK-293T [1]; [7],52%
same,Total Cell Count,HEK-293T [1]; [7],327
same,Population Apoptotic (%),HEK-293T [1]; [8],14%
same,Population Fragmented Nuclei (%),HEK-293T [1]; [8],4%
same,Population Healthy Nuclei (%),HEK-293T [1]; [8],57%
same,Population Hoechst High Intensity Objects (%),HEK-293T [1]; [8],2%
same,Population Membrane Permeable-Phenotype (%),HEK-293T [1]; [8],15%
same,Population Mitochondria Different-Phenotype (%),HEK-293T [1]; [8],20%
same,Population Mitotic Cells (%),HEK-293T [1]; [8],85%
same,Population Normal (%),HEK-293T [1]; [8],97%
same,Population Pyknosed Nuclei (%),HEK-293T [1]; [8],37%
same,Population Tubulin-Different-Phenotype (%),HEK-293T [1]; [8],34%
same,Total Cell Count,HEK-293T [1]; [8],231
same,Population Apoptotic (%),HEK-293T [1]; [9],56%
same,Population Fragmented Nuclei (%),HEK-293T [1]; [9],16%
same,Population Healthy Nuclei (%),HEK-293T [1]; [9],15%
same,Population Hoechst High Intensity Objects (%),HEK-293T [1]; [9],17%
same,Population Membrane Permeable-Phenotype (%),HEK-293T [1]; [9],5%
same,Population Mitochondria Different-Phenotype (%),HEK-293T [1]; [9],91%
same,Population Mitotic Cells (%),HEK-293T [1]; [9],43%
same,Population Normal (%),HEK-293T [1]; [9],82%
same,Population Pyknosed Nuclei (%),HEK-293T [1]; [9],67%
same,Population Tubulin-Different-Phenotype (%),HEK-293T [1]; [9],91%
same,Total Cell Count,HEK-293T [1]; [9],284
same,Population Apoptotic (%),HEK-293T [1]; [10],41%
same,Population Fragmented Nuclei (%),HEK-293T [1]; [10],7%
same,Population Healthy Nuclei (%),HEK-293T [1]; [10],46%
same,Population Hoechst High Intensity Objects (%),HEK-293T [1]; [10],4%
same,Population Membrane Permeable-Phenotype (%),HEK-293T [1]; [10],15%
same,Population Mitochondria Different-Phenotype (%),HEK-293T [1]; [10],47%
same,Population Mitotic Cells (%),HEK-293T [1]; [10],58%
same,Population Normal (%),HEK-293T [1]; [10],95%
same,Population Pyknosed Nuclei (%),HEK-293T [1]; [10],46%
same,Population Tubulin-Different-Phenotype (%),HEK-293T [1]; [10],74%
same,Total Cell Count,HEK-293T [1]; [10],245
same,Population Apoptotic (%),HEK-293T [1]; [11],50%
same,Population Fragmented Nuclei (%),HEK-293T [1]; [11],15%
same,Population Healthy Nuclei (%),HEK-293T [1]; [11],28%
same,Population Hoechst High Intensity Objects (%),HEK-293T [1]; [11],16%
same,Population Membrane Permeable-Phenotype (%),HEK-293T [1]; [11],6%
same,Population Mitochondria Different-Phenotype (%),HEK-293T [1]; [11],48%
same,Population Mitotic Cells (%),HEK-293T [1]; [11],50%
same,Population Normal (%),HEK-293T [1]; [11],83%
same,Population Pyknosed Nuclei (%),HEK-293T [1]; [11],55%
same,Population Tubulin-Different-Phenotype (%),HEK-293T [1]; [11],41%
same,Total Cell Count,HEK-293T [1]; [11],356
same,Population Apoptotic (%),HEK-293T [1]; [12],9%
same,Population Fragmented Nuclei (%),HEK-293T [1]; [12],5%
same,Population Healthy Nuclei (%),HEK-293T [1]; [12],74%
same,Population Hoechst High Intensity Objects (%),HEK-293T [1]; [12],4%
same,Population Membrane Permeable-Phenotype (%),HEK-293T [1]; [12],7%
same,Population Mitochondria Different-Phenotype (%),HEK-293T [1]; [12],11%
same,Population Mitotic Cells (%),HEK-293T [1]; [12],90%
same,Population Normal (%),HEK-293T [1]; [12],95%
same,Population Pyknosed Nuclei (%),HEK-293T [1]; [12],20%
same,Population Tubulin-Different-Phenotype (%),HEK-293T [1]; [12],34%
same,Total Cell Count,HEK-293T [1]; [12],361
same,Population Apoptotic (%),HEK-293T [1]; [13],66%
same,Population Fragmented Nuclei (%),HEK-293T [1]; [13],24%
same,Population Healthy Nuclei (%),HEK-293T [1]; [13],6%
same,Population Hoechst High Intensity Objects (%),HEK-293T [1]; [13],22%
same,Population Membrane Permeable-Phenotype (%),HEK-293T [1]; [13],7%
same,Population Mitochondria Different-Phenotype (%),HEK-293T [1]; [13],100%
same,Population Mitotic Cells (%),HEK-293T [1]; [13],33%
same,Population Normal (%),HEK-293T [1]; [13],77%
same,Population Pyknosed Nuclei (%),HEK-293T [1]; [13],69%
same,Population Tubulin-Different-Phenotype (%),HEK-293T [1]; [13],84%
same,Total Cell Count,HEK-293T [1]; [13],276
same,Population Apoptotic (%),HEK-293T [1]; [14],63%
same,Population Fragmented Nuclei (%),HEK-293T [1]; [14],12%
same,Population Healthy Nuclei (%),HEK-293T [1]; [14],44%
same,Population Hoechst High Intensity Objects (%),HEK-293T [1]; [14],5%
same,Population Membrane Permeable-Phenotype (%),HEK-293T [1]; [14],22%
same,Population Mitochondria Different-Phenotype (%),HEK-293T [1]; [14],41%
same,Population Mitotic Cells (%),HEK-293T [1]; [14],36%
same,Population Normal (%),HEK-293T [1]; [14],94%
same,Population Pyknosed Nuclei (%),HEK-293T [1]; [14],43%
same,Population Tubulin-Different-Phenotype (%),HEK-293T [1]; [14],64%
same,Total Cell Count,HEK-293T [1]; [14],237
same,Growth Rate,HEK-293T [2]; [15],0
same,Growth Rate,"HEK-293T [2]; 6 h, replicate number 2, timepoint 6 hours",1
same,Growth Rate,"HEK-293T [2]; 12 h, replicate number 1, timepoint 12 hours",1
same,Growth Rate,"HEK-293T [2]; 12 h, replicate number 2, timepoint 12 hours",0
same,Growth Rate,HEK-293T [2]; [16],0
same,Growth Rate,HEK-293T [2]; [17],0
same,Growth Rate,Fibroblast; [15],0
same,Growth Rate,Fibroblast; [16],1
same,Growth Rate,Fibroblast; [17],1
